Assay outcomes deposited in PubChem BioAssay by several laboratories.
IDE act: IDE (human) activation, cell-based | HEK cells, FAbeta-B cleavage, fluorescence polarization; 0% vehicle, 100% cell-free pure enzyme wells | activation, % at 5.96 µM | actives 0.073% (n = 340,000) | AID 493087;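 active = activation above the mean of all tested compounds plus 3 SD, set per screening campaign, cut at about 17% in these data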
TPT1 inh: inhibitors of Candida albicans tRNA 2'-phosphotransferase TPT1; recombinant caTPT1, FP RNA substrate dephosphorylation; inhibition, % at 5 µM; actives 0.81% (n = 300,000); AID 1962;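 active = inhibition above the mean of all tested compounds plus 3 SD, set per screening campaign, cut at about 24% in these data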;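 also: plate controls were DMSO alone for no effect and ferristatin control at 100 nM for full effect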
CSN deneddyl inh: blocks human CSN-mediated cullin deneddylation; actives 0.38% (n = 360,000); Q92905; Purified CSN, SCF-Nedd8-OG deneddylation, fluorescence polarization; inhibition, % at 12.5 µM; AID 651999;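 active = pattern-corrected inhibition above about 35%, with an unprinted fluorescence ratio check between 0.5 and 1.5, limit read from the data, passing the limit was not always enough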;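 also: 0% = enzyme with substrate and 100% = substrate without enzyme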
Target sequence (Q92905 whole entry, looked up, one chain of several): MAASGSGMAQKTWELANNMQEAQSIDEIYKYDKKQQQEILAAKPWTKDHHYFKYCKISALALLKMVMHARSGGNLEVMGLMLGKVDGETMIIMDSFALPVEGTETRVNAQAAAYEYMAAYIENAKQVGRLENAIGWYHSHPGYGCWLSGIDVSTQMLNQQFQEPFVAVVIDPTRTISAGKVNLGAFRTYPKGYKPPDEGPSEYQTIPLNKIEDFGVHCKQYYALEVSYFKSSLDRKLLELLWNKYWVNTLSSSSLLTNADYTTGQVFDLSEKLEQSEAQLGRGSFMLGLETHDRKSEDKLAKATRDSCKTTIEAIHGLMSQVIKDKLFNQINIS
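Assay system: HEK293T-derived human Csn5 enzyme; quantity: 0.24 nM enzyme; medium: Tris/NaCl/DTT buffer, pH 7.5; also added: substrate SCFSkp2-Nedd8OG, 10 nM; doses: 12.5 µM compound; schedule: 90 min reaction at room temperature; signal: FP; read-out: % inhibition of substrate cleavage by Csn5; benchmarks: substrate-only high control, full reaction low control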
Rpn11 inh: Rpn11 (human) deubiquitinase inhibition | O00487 | human 26S proteasome, Ub4-pepOG fluorescence polarization; 20S core pre-blocked with epoxomicin | calls only at 20 µM | actives 0.59% (n = 360,000);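 active = inhibition at 20 µM, scaled to each plate's controls, above about 33%, limit read from the data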
Target sequence (O00487 whole entry, looked up): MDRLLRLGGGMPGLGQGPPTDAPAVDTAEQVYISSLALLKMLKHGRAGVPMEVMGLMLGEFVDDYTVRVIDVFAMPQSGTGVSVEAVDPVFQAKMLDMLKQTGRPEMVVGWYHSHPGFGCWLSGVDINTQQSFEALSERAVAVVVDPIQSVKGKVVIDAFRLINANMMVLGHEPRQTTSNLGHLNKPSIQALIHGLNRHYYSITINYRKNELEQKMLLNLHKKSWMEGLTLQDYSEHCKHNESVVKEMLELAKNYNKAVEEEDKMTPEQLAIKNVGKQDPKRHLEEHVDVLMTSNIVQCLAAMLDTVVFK
HNF4A DNA FP: change in binding of human HNF4 alpha to DNA. P41235. HNF4a-FITC DNA binding, fluorescence polarization, 1 h. activity change, % at 10 µM. actives 0.3% (n = 360,000); in the data active = activity change above about 30%, passing the limit was not always enough
IDE inh: cellular human IDE inhibition. P14735. HEK cells, FAbetaB cleavage, fluorescence polarization. inhibition, % at 5.59 µM. actives 0.41% (n = 320,000). AID 434962;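 active = percent inhibition above the average of all tested compounds plus 3 SD, set per screening campaign, cut at about 16% in these data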;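 also: IDE supplied by intact live HEK cells; FP after avidin binding of uncleaved biotin substrate so inhibition keeps polarization high; 0% = DMSO wells and 100% = 60 µM reference IDE inhibitor Ii1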
caTPT1 confirm: TPT1 (C. albicans) inhibition, confirmation | AID 2149 | shares compounds with TPT1 inh | inhibition, % at 5 µM | recombinant caTPT1, fluorescence polarization, RNase T1 coupled | actives 74% (n = 2,400);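 active = inhibition above the primary screen limit, the mean inhibition of all tested compounds plus 3 SD, cut at about 25% in these data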
RNase T1 inh: counter-screen for TPT1 inhibitors: inhibitors of Aspergillus oryzae RNase T1. inhibition, % at 5 µM. RNase T1 cleavage, fluorescence polarization, 1536-well. actives 83% (n = 2,400). shares compounds with TPT1 inh;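 active = inhibition above the solvent-only control well mean plus 3 SD, limit set per screening run, cut at about 23% in these data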;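 also: plate controls were DMSO wells with enzyme for no effect and wells without RNase T1 for full effect; inhibitors block cleavage so intact labeled substrate keeps polarization high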
The depositor's hits bear a star; i = inactive; / = no result given; + = active, no number. Hits are enriched below; roughly 1.7% of the tested compounds scored in any of these assays.

SMILES	IDE act	TPT1 inh	CSN deneddyl inh	Rpn11 inh	HNF4A DNA FP	IDE inh	caTPT1 confirm	RNase T1 inh
CN1C(=O)/C(=C/c2cccn2-c2ccc3ccccc3c2)C(=O)NC1=S	-11	38*	6	i	-7	3	17	21
O=C1OC(c2ccc([N+](=O)[O-])cc2)=N/C1=C/N1CC2CC(C1)c1cccc(=O)n1C2 (configuration not stated)	6	34*	-1	i	3	5	42*	54*
CN1C(=O)C(=Cc2ccc(N3CCCCC3)o2)C(=O)N(C)C1=S	-11	85*	144	/	133	9	105*	111*
Cc1cc(Br)ccc1N1C(=O)CC(=O)NC1=O	1	24*	14	i	8	1	13	18
Cc1onc(-c2ccccc2)c1C(=O)N1CCC2(CC1)OCCO2	2	-3	5	i	-1	-1	/	/
COC(=O)C1=Nc2ccccc2/C1=C\c1c(O)n(-c2ccc(Br)cc2)c(=O)[nH]c1=O	1	27*	5	i	3	6	33*	44*
CCN(CC)c1ccc(C=C2C(=O)N(C)C(=S)N(C)C2=O)o1	-15	93*	133	/	147	12	102*	112*
CCOc1ccc(-n2c(O)c(C=NCCN3CCNCC3)c(=O)[nH]c2=O)cc1	1	0	0	i	5	-5	/	/
CC(C)N1C(=O)CCC1C(=O)N1CCC2(CC1)OCCO2 (configuration not stated)	-1	-1	-3	i	-2	2	/	/
CN(C)C=C1C(=O)N(C2CCCCC2)C(=O)N(C2CCCCC2)C1=O	7	29*	6	i	0	0	43*	58*
COC(=O)C1=C(c2ccccc2OCc2ccccc2)C[C@@H]2CC[C@H]1N2C(=O)NCc1ccc(OC)c(OC)c1	2	/	0	i	1	0	/	/
CCN1C(=O)C(=C/C=C/c2ccco2)C(=O)N(CC)C1=S	-17	81*	162	/	98	7	100*	104*
Cc1cc(C)c(Cn2c(C(=O)O)c(C=O)c3ccccc32)c(C)c1	1	53*	95	/	106	7	118*	120*
O=C1NC(=S)NC(=O)C1=Cc1ccc2c(c1)CCN2CCCCl	/	6	48	/	-57	1	/	/
CCn1c(O)c(C(=O)CC2NCCc3ccccc32)c(=O)n(CC)c1=S (configuration not stated)	-10	62*	19	+	36	4	56*	68*
O=C1NC(=O)N(c2ccc3c(c2)OCO3)C(=O)/C1=C/c1ccc(N2CCCCC2)o1	-24	132*	141	/	163	14	146*	142*
COC(=O)C1=C(c2ccccc2)C[C@@H]2CC[C@H]1N2C(=O)NCCO	5	0	-3	i	2	5	/	/
COc1ccccc1/C=C1\C(=O)NC(=S)N(c2ccccc2)C1=O	1	6	5	i	0	7	/	/
Cc1cc(C)cc(-n2c(C)cc(/C=C3\C(=O)NC(=O)N(C)C3=O)c2C)c1	2	5	-2	i	1	-1	/	/
O=C1CC(=O)N(c2cccc(Br)c2)C(=O)N1	4	18	12	i	10	3	/	/
COc1ccc(C=C2C(=O)N(C)C(=O)N(C)C2=O)cc1CSc1ccccn1	4	3	-4	i	3	0	/	/
Cc1cc(NC(=O)CCC(=O)N2CCC3(CC2)OCCO3)no1	-6	-2	2	i	5	3	/	/
Cc1ccccc1N1C(=O)CC(=O)N(c2ccccc2C)C1=O	0	31*	-4	i	4	-4	15	22*
Cc1cc(C=C(C#N)C#N)ccc1N1CCCC1	-11	126*	13	i	6	7	120*	139*
O=C1CC(=O)N(c2ccc(Cl)cc2Cl)C(=O)N1	-1	37*	16	i	9	2	16	25*
SMILES	IDE act	TPT1 inh	CSN deneddyl inh	Rpn11 inh	HNF4A DNA FP	IDE inh	caTPT1 confirm	RNase T1 inh
COc1ccc(OC)c(NC2=NCCCS2)c1	4	4	1	i	-1	5	/	/
Cc1ccc(N2C(=O)NC(=O)/C(=C\c3cc(C)n(-c4sc5c(c4C#N)CCCC5)c3C)C2=O)cc1	-3	26*	22	i	-6	1	36*	50*
Cc1ccccc1N1C(=O)NC(=O)/C(=C\c2ccc3c(c2)CCCN3Cc2ccccc2)C1=O	-1	61*	20	/	0	5	154*	145*
C=CCn1c(O)c(/C=C2/C=CC=N2)c(=O)[nH]c1=O	2	-1	3	i	-2	-2	/	/
CCN1C(=O)/C(=C/c2ccc(N(CC)CC)cc2OC)C(=O)NC1=S	-12	44*	15	i	4	3	95*	101*
O=c1[nH]c(=O)n(Cc2ccccc2Cl)c(O)c1/C=C1/C=CC=N1	-1	29*	8	i	5	2	18	23*
CC(=O)c1c(O)n(C)c(=S)n(-c2ccccc2)c1=O	5	45*	0	i	26	7	30*	40*
CCN1C(=O)C(=C2C=C(C)N(Cc3ccco3)C(C)=C2)C(=O)N(CC)C1=S	3	3	2	i	4	5	/	/
CCn1c(O)c(/C=N/N2CCOCC2)c(=O)n(CC)c1=S	4	23	0	i	4	0	/	/
CCOc1cc(CNCCc2ccccc2F)ccc1OC	2	0	6	i	-1	1	/	/
O=c1[nH]c(=S)n(C2CC2)c(O)c1C=Nc1cccc(C(F)(F)F)c1	-3	4	6	/	0	3	/	/
CCN(CC)c1ccc(/C=C2\C(=O)NC(=O)N(CC3CCCO3)C2=O)cc1 (configuration not stated)	0	13	7	i	6	2	/	/
COc1ccc(N2C(=O)/C(=C/c3cccs3)C(=O)NC2=S)cc1	2	2	0	i	1	7	/	/
Cc1ccc(OCC(=O)N2CCN(CC3CC4C=CC3C4)CC2)cc1 (configuration not stated)	2	-4	2	i	3	6	/	/
COc1ccccc1NC(=O)c1cn(CCC#N)nc1-c1cccc(Cl)c1	3	/	2	i	0	/	/	/
COC(=O)C1=C(c2ccc(-c3ccccc3)c(F)c2)C[C@@H]2CC[C@H]1N2C(=O)NCCOc1ccc(OC)cc1	6	/	-3	i	2	2	/	/
Cn1cc(C(=O)NCc2ccccc2)c2ccccc21	1	39*	-2	i	1	6	-2	3
COc1cc(OC)c(OC)cc1/C=C1/C(=O)NC(=O)N(Cc2ccccc2)C1=O	9	26*	9	i	-1	3	30*	41*
